pIC50: −log10 of the molar value.
Assays:
[1] = target: Delta-type opioid receptor (Mus musculus, UniProt P32300); assay: Agonistic activity towards Opioid receptor delta 1 as inhibitory activity towards electrically stimulated mouse vas deferens; format: functional, tissue-based
Outline: (§1)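 Electrically stimulated smooth muscle bioassay. Guinea pig ileum longitudinal muscle-myenteric plexus strips come from male Hartley guinea pigs (250–500 g); vas deferens from male ICR mice (25–40 g). Tissues sit in 37 °C oxygenated Krebs bicarbonate (Mg-free for MVD) at 1 g tension (0.5 g MVD). Stimulation is 0.1 Hz, 0.4 ms pulses (2 ms MVD), supramaximal voltage.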

[2] = target: Mu-type opioid receptor (Cavia porcellus, UniProt P97266); assay: Agonistic activity for Opioid receptor mu 1 as inhibitory activity towards electrically stimulated guinea pig ileum; format: functional, tissue-based; outline: as §1
[3] = target: Delta-type opioid receptor (Rattus norvegicus, UniProt P33533); assay: Inhibition of [3H]- DADLE binding to Rat brain Opioid receptor delta 1
[4] = target: Kappa-type opioid receptor (Cavia porcellus, UniProt P41144); assay: Inhibition of [3H]- U69,593 binding to Guinea pig Opioid receptor kappa 1
[5] = target: T1, Mu-type opioid receptor (Rattus norvegicus, UniProt P33535); assay: Inhibition of [3H]- DAMGO binding to Rat brain Opioid receptor mu 1
Outline: (§2)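 Rat brain membranes labeled with [3H]DAMGO (1–3 nM), incubated 4 h at 25 °C in 50 mM Tris-HCl pH 7.4 with protease inhibitor cocktail. Nonspecific binding defined by 20 µM levallorphan. Displacement uses 8–10 test concentrations, run twice, diluted in 10 mM Tris pH 7.4 with 1 mg/mL BSA from 1 mM stocks containing 10% DMSO. IC50 and slope factor from curve fitting.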

[6] = Relative affinity for […] opioid receptors
[7] = Relative affinity for mouse vas deferens (delta receptor) and guinea pig ileum (mu receptor); format: tissue-based
Outline: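 GPI/MVD IC50 ratio from the electrically stimulated guinea pig ileum and mouse vas deferens bioassays. Both tissues are stimulated at 0.1 Hz and supramaximal voltage, with cumulative agonist dosing.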

[8] = target: Mu-type opioid receptor (Cavia porcellus) (UniProt P97266); assay: Agonistic activity (30 uM) towards mu opioid receptor was determined by evaluating the inhibitory activity towards electrically stimulated guinea pig ileum; format: functional, tissue-based; outline: as §1
[9] = target: T1, Mu-type opioid receptor; assay: Compound was evaluated for Inhibition of Radio Ligand binding of [3H]- DAMGO at Rat brain Opioid receptor mu 1 binding site; outline: as §2
[10] = target: Delta-type opioid receptor (Mus musculus) (UniProt P32300); assay: Agonistic activity towards Opioid receptor delta 1 was determined by evaluating the inhibitory activity towards electrically stimulated mouse vas deferens; format: functional, tissue-based; details: concentration not given here; outline: as §1
Delta-type opioid receptor (Mus musculus), sequence (P32300 whole entry): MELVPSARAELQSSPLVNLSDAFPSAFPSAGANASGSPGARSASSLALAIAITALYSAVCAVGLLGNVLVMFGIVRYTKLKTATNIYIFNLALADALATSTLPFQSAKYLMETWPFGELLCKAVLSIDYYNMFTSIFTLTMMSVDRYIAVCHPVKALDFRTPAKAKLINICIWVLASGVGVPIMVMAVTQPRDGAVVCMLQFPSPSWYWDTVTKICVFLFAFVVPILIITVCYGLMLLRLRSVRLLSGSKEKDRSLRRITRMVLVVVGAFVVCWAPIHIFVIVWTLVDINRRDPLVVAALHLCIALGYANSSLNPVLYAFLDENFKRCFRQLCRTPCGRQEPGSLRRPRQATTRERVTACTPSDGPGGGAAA

Delta-type opioid receptor (Mus musculus, UniProt P32300), sequence (P32300 whole entry): as above
Kappa-type opioid receptor, sequence (P41144 whole entry): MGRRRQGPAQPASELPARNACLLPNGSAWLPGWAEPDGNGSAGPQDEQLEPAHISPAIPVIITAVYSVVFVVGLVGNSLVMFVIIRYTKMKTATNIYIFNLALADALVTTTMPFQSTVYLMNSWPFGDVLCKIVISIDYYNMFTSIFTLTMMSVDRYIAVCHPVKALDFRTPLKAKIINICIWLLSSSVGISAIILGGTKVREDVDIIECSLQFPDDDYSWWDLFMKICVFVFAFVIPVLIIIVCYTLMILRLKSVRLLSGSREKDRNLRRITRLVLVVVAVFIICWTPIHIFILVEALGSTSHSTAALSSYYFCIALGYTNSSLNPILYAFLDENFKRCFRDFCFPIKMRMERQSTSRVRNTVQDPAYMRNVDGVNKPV
Delta-type opioid receptor (Rattus norvegicus, UniProt P33533), sequence (P33533 whole entry): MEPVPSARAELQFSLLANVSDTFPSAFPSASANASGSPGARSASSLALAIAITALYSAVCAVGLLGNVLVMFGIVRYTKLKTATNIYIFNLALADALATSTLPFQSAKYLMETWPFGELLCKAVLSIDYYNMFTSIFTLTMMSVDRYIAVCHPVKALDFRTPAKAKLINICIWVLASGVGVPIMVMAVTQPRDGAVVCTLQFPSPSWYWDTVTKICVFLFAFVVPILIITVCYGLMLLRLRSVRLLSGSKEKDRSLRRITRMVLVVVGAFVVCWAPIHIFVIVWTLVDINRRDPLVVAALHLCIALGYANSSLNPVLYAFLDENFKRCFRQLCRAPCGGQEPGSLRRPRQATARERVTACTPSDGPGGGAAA
Mu-type opioid receptor (Cavia porcellus, UniProt P97266), sequence (P97266 whole entry): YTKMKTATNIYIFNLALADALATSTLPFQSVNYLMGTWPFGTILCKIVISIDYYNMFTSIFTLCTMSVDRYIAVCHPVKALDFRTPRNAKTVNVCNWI
T1 sequence (P33535 whole entry): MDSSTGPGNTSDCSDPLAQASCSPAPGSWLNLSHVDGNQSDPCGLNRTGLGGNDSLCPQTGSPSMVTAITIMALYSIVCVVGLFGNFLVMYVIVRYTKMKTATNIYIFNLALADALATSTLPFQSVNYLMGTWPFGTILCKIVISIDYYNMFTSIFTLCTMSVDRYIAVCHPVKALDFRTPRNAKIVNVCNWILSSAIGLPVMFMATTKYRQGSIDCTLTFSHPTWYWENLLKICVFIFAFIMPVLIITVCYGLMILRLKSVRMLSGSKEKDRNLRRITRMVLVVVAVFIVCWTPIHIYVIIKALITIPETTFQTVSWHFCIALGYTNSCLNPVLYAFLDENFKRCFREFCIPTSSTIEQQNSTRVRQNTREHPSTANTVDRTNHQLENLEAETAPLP
Mu-type opioid receptor (Cavia porcellus), sequence (P97266 whole entry): as the sequence (P97266 whole entry) above

| SMILES | pIC50 [1] | pIC50 [2] | pIC50 [3] | pIC50 [4] | pIC50 [5] | Ratio [6] | Ratio [7] | other results |
| --- | --- | --- | --- | --- | --- | --- | --- | --- |
| COc1ccc2[nH]c3c(c2c1)C1(c2cccc(O)c2)CCN(C)C(C3)C1 (racemic) [listing 1 of 2 here] | 5.36 | 5.17 | 7.05 | < 6.00 | 7.62 | – | – | – |
| COc1ccc2c3c([nH]c2c1)CC1CC3(c2cccc(O)c2)CCN1C (racemic) | 6.93 | 6.06 | 8.20 | < 6.00 | 7.32 | > 159 | 7.3 | – |
| CC(C)C[C@@H](NC(=O)[C@H](Cc1ccccc1)NC(=O)CNC(=O)[C@@H](C)NC(=O)[C@@H](N)Cc1ccc(O)cc1)C(=O)O [DADLE] | – | – | – | 5.36 | – | – | – | – |
| COc1cccc2c3c([nH]c12)CC1CC3(c2cccc(O)c2)CCN1C (racemic) [listing 1 of 2 here] | – | – | – | – | – | 455 | 7.2 | – |
| COc1cccc2c3c([nH]c12)CC1CC3(c2cccc(O)c2)CCN1C (racemic) [listing 2 of 2 here] | 6.57 | 5.71 | 8.06 | 5.40 | 7.54 | – | – | – |
| COc1cccc2c3c([nH]c12)CC1CC3(c2cccc(O)c2)CCN1C (single isomer, unassigned; (-)) [listing 1 of 2 here] | 6.78 | 5.54 | 8.36 | 5.75 | 7.53 | – | – | – |
| C=CCN1C[C@H](C)N([C@H](c2ccc(C(=O)N(CC)CC)cc2)c2cccc(OC)c2)C[C@H]1C [SNC-80] | – | 5.26 | – | < 6.00 | 5.61 | – | – | – |
| CN1CCC2(c3cccc(O)c3)CC(=O)CC1C2 (racemic) | – | – | – | – | – | 2.81 | – | – |
| CN1CCC2(c3ccccc3)CC1Cc1[nH]c3ccccc3c12 (racemic) | – | – | 5.71 | < 5.00 | – | 5.08 | – | – |
| COc1ccc2c3c([nH]c2c1)C[C@@H]1C[C@@]3(c2cccc(O)c2)CCN1C | 7.31 | – | 8.43 | 5.93 | 7.18 | 314 | > 612 | inhibition [8]: 38% |
| COc1ccc2[nH]c3c(c2c1)C1(c2cccc(O)c2)CCN(C)C(C3)C1 (stereo in doubt; (-)-11) [listing 1 of 2 here] | – | 4.59 | 6.84 | < 5.60 | 6.32 | – | – | – |
| CN1CC[C@]2(c3cccc(O)c3)C[C@H]1Cc1[nH]c3ccccc3c12 | 6.41 | 5.63 | 8.25 | – | – | – | 6 | pIC50 [9]: 7.85 |
| COc1cccc2c3c([nH]c12)CC1CC3(c2cccc(O)c2)CCN1C (single isomer, unassigned; (-)) [listing 2 of 2 here] | – | – | – | – | – | 402 | 17.5 | – |
| COc1ccc2[nH]c3c(c2c1)C1(c2cccc(O)c2)CCN(C)C(C3)C1 (stereo in doubt; (-)-11) [listing 2 of 2 here] | – | – | – | – | – | 17.4 | – | inhibition [10]: 0% |
| CN1CCC2(c3cccc(O)c3)CC(=O)CC1C2 (stereo not given) | – | – | – | – | – | 4.46 | – | – |
| COc1ccc2[nH]c3c(c2c1)C1(c2cccc(O)c2)CCN(C)C(C3)C1 (racemic) [listing 2 of 2 here] | – | – | – | – | – | 11.1 | 1.5 | – |
